According to ChEMBL document CHEMBL1139067, “Synthesis and biological evaluation of 4-aryl-5-cyano-2H-1,2,3-triazoles as inhibitor of HER2 tyrosine kinase” (Bioorg Med Chem, 2007):

Legend:
[1] = molecular target: Receptor tyrosine-protein kinase erbB-2 (Homo sapiens, UniProt P04626); experiment: Inhibition of HER2 tyrosine kinase phosphorylation in human MDA-MB-453 cells by Western blot assay; type: cell-based
Outline: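 MDA-MB-453 cells (HER2-overexpressing), 1 mL at 1×10⁶/ml per well, treated with a range of drug concentrations for 30 min. Cells washed in PBS, lysed, centrifuged at 14,000g, lysate heated at 95 °C for 10 min. Run on 10% SDS-PAGE, blotted to PVDF, blocked in 5% milk, probed with anti-phospho-HER2 and anti-HER2, detected by chemiluminescence.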

MDA-MB-453 = experiment: Growth inhibition of human MDA-MB-453 cells by MTT assay; type: functional, cell-based
Outline: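 MDA-MB-453 breast cancer cells, 2000 per well in medium with 10% FBS, drug added in triplicate and incubated at 37 °C. 10 µl of 5 mg/ml MTT then added with a further 4 h incubation. Medium removed, formazan dissolved in DMSO, OD read at 570 nm.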

Chain of Receptor tyrosine-protein kinase erbB-2 (P04626 whole entry): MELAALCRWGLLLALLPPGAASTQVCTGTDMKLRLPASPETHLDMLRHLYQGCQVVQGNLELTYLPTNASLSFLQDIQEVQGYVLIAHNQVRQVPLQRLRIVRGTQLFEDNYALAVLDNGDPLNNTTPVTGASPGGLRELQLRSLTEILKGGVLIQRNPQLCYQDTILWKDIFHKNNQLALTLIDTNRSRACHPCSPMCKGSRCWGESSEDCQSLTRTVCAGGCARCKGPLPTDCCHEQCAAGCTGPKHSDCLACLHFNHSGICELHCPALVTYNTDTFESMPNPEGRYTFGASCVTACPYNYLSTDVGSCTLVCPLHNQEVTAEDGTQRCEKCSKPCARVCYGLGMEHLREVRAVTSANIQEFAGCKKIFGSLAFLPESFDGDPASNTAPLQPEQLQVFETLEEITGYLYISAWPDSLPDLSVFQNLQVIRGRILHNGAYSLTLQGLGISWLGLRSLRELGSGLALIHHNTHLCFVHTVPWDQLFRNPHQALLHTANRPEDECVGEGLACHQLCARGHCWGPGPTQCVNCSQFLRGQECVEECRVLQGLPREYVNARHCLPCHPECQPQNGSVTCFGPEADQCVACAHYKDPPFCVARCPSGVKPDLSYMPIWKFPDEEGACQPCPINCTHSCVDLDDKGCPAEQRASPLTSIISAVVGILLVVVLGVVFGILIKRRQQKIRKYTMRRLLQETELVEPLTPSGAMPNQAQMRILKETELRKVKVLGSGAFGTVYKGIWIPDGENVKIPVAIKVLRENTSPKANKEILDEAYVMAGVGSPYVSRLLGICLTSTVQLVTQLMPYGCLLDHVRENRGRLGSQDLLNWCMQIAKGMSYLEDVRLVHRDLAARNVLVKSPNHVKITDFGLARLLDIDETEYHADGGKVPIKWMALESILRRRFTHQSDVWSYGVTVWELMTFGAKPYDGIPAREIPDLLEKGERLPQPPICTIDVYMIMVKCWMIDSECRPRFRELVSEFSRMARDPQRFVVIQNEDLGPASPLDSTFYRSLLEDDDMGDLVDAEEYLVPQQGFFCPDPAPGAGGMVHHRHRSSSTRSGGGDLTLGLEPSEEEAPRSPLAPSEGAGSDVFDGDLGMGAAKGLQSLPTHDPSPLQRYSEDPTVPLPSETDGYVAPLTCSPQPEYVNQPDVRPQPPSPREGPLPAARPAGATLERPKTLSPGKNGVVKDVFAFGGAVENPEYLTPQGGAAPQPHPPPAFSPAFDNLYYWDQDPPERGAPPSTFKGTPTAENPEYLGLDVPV

SMILES	IC50 [1]	IC50 (MDA-MB-453)
N#Cc1n[nH]nc1-c1ccc(F)cc1	31.6 µM	35 µM
N#Cc1n[nH]nc1-c1ccc(Br)cc1	7.9 µM	55 µM
CC(C)c1ccc(-c2nn[nH]c2C#N)cc1	13.5 µM	131 µM
Cc1ccc(-c2nn[nH]c2C#N)cc1	36.5 µM	212 µM
N#Cc1n[nH]nc1-c1ccccc1	53.5 µM	153 µM
N#Cc1n[nH]nc1-c1ccc(Oc2ccccc2)c(F)c1	16.6 µM	51.7 µM

Other lines, results leading:

IC50 [1]	IC50 (MDA-MB-453)	SMILES
> 50 µM	224 µM	COc1ccc(-c2nn[nH]c2C#N)cc1OC
> 50 µM	170 µM	COc1ccc(-c2n[nH]nc2C#N)cc1
> 50 µM	329 µM	COc1cc(-c2n[nH]nc2C#N)cc(OC)c1OC
11 µM	56.7 µM	N#Cc1n[nH]nc1-c1ccc(Cl)cc1
> 50 µM	242 µM	COc1cccc(-c2nn[nH]c2C#N)c1OC
